Each structure is given as a SMILES string. Hit rate of the full screen: of about 360,000 compounds, about 1,100 (0.31%) were called active. The entries come from a sample that favours actives as a whole. Values without a mark were called inactive.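 Rule for the calls: active = activation above the run cutoff, the mean activation of all test compounds plus 3 SD (cut at about 18% in these data); inactive = the rest.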

Muscarinic acetylcholine receptor M5 (Homo sapiens), sequence (P08912 whole entry, looked up): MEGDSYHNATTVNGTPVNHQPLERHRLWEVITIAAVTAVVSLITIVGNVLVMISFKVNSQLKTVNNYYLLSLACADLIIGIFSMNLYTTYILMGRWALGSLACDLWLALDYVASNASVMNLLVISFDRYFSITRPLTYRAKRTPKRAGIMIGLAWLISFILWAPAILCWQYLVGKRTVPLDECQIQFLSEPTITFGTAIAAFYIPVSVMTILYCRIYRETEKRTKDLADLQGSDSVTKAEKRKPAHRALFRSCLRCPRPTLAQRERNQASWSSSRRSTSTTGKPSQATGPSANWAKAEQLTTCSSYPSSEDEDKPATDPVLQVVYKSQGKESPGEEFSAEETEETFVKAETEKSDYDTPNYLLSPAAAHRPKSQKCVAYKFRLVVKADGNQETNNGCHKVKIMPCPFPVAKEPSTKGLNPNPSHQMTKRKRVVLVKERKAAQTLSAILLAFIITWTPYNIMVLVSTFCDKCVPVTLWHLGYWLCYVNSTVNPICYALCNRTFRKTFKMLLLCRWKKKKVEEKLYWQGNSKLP

In the test the target is Muscarinic acetylcholine receptor M5 (Homo sapiens) (UniProt P08912). Nature of the test: CHRM5 PAMs potentiating acetylcholine calcium signal – CHO-K1 cells, Fluo-8 calcium fluorescence, primary screen (AID 624038). Conditions: CHO-K1 hM5, Fluo-8 calcium, ACh EC20 PAM; at 3 µM; stronger effect = higher value; 0% = ACh EC20, 100% = ACh EC100. The essentials:
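Test system: CHO-K1 hM5 cells / Doses: single-point, 3 µM nominal / Times: Post-acetylcholine fluorescence recording 140 s / Technique: Fluo-8 calcium fluorescence / Measure: Max/basal fluorescence ratio as % of EC20–EC100 ACh window / Benchmarks: low control EC20 acetylcholine (0%), high control EC100 acetylcholine (100%) / Replicates: one well per compound, no replicates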
Consider `CC=C(C)C(=O)OC1CCN2CC=C(COC(=O)C(O)(C(C)OC)C(C)(C)O)C12` (stereo not given), for which the activation is 19.2% (active). For `CCOP(=S)(OCC)SCOC(=O)NCC(=O)OC`, the activation was 0.05%.

For `COC(=O)CN(CCCl)P1(=O)OCCCN1CCCl` (stereo not given), the activation is -10.4%. The figure for `O=[N+]([O-])c1cnc2ccc3ccccc3c2c1` is 3.69%; for `COc1ccc(-n2c(-c3ccccc3)nc3ccccc3c2=O)cc1` it is 14.8%.

The values are drawn from PubChem BioAssay AID624038 (The Scripps Research Institute Molecular Screening Center, 2012).
